Results from ChEMBL document CHEMBL4229349, “Challenging clinically unresponsive medullary thyroid cancer: Discovery and pharmacological activity of novel RET inhibitors” (Eur J Med Chem, 2018).

What was measured:
[1] = Metabolic stability in human liver microsomes assessed as parent compound remaining at 1 uM after 15 mins in presence of NADPH by HPLC-MS/MS analysis; type: ADME, microsome; details: read-out: Stability
In short: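 The compound was incubated at 1 µM with human liver microsomes for 15 min, and the percentage of parent compound remaining was measured.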

[2] = Metabolic stability in human plasma assessed as parent compound remaining at 1 uM after 1 hr by HPLC-MS/MS analysis; type: ADME, cell-free; details: read-out: Stability
In short: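 The compound was incubated in human plasma for 1 h, and stability was expressed as the percentage of parent compound remaining.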

## Clc1ccc(SCc2n[nH]c(-c3ccc(Cl)cc3)n2)cc1
[1]
  remaining at […], 1 µM: 40%
[2]
  remaining at 1 h, 1 µM: 85%
